From publication PMC12811664 (Angewandte Chemie (International Ed. in English), 2025) come the findings set out here.

Assay [1] deals with T1, DC-SIGN ECD (Homo sapiens, UniProt Q9NNX6).
T1 sequence (Q9NNX6 64-404): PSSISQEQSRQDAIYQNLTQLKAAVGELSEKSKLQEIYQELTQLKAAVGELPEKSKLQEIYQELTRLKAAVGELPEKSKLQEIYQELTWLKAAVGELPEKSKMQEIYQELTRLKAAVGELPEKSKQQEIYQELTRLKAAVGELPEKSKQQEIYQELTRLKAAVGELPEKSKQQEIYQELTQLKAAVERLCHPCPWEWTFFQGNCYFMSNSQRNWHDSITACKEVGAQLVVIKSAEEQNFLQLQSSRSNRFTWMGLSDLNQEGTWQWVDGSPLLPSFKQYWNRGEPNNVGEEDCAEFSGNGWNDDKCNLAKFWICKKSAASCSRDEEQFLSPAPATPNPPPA
The assay can be described thus: Plate-based horseradish peroxidase. Type of assay: biochemical. Put shortly: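 Purified DC-SIGN extracellular domain immobilized on plates. Incubated overnight at 4 °C or room temperature with test compound at 0.5 mM for the screen, or at a concentration series for dose-response (overnight, RT, or varied incubation times). After washing, HRP added; it binds via its own glycans. Bound HRP read by peroxidase activity relative to DMSO control. Hit cutoff ≥50% change. EDTA, mannan and mannose used as controls. Mean of three biological replicates.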

In assay [2] the target is T2, DC-SIGN ECD K295R (Homo sapiens, UniProt Q9NNX6, K295R).
T2 sequence (Q9NNX6 64-404 K295R): T1 sequence (Q9NNX6 64-404) with K232R
The assay can be described thus: HRP binding assay with Lys mutant K295R. Type of assay: biochemical.

The target of assay [3] is T3, DC-SIGN CRD wild type (Homo sapiens, UniProt Q9NNX6).
T3 sequence (Q9NNX6 253-404): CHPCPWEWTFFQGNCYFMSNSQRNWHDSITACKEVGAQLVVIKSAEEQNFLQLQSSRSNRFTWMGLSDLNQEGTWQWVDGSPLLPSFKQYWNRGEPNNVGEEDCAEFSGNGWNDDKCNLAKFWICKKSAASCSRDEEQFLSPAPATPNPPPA
In words: Dynamic light scattering of modified protein. The note with it: protein-compound ratios up to 1:10.

In assay [4] the target is T4, DC-SIGN ECD K340R (Homo sapiens, UniProt Q9NNX6, K340R).
T4 sequence (Q9NNX6 64-404 K340R): T1 sequence (Q9NNX6 64-404) with K277R
In words: HRP binding assay with Lys mutant K340R. It is filed as biochemical.

Assay [5] has as its target T5, DC-SIGN ECD K373R (Homo sapiens, UniProt Q9NNX6, K373R).
T5 sequence (Q9NNX6 64-404 K373R): T1 sequence (Q9NNX6 64-404) with K310R
In words: HRP binding assay with Lys mutant K373R. Type of assay: biochemical.

The target of assay [6] is T6, DC-SIGN CRD (Homo sapiens, UniProt Q9NNX6).
T6 sequence (Q9NNX6 253-404): T3 sequence (Q9NNX6 253-404)
In words: Grating-coupled interferometry. Type of assay: binding. The note with it: mannose-PEG3 sensor; for EC50: EC50, GCI binding response, overnight incubation at RT.

Assay [7] concerns the target T7, DC-SIGN CRD M270F (Homo sapiens, UniProt Q9NNX6, M270F).
T7 sequence (Q9NNX6 253-404 M270F): T3 sequence (Q9NNX6 253-404) with M18F
The assay can be described thus: Dynamic light scattering of modified protein, M270F mutant. The note with it: secondary site blocked.

Residue numbers refer to the chain shown, from its start.

The term IC50 denotes the concentration that inhibits the measured activity by half. In assay [1], `OC[C@H]1OC(O)[C@@H](O)[C@@H](O)[C@@H]1O` (stereo partly shown) [mannose, reference compound] registered an IC50 of 11400 µM.
The EC50 is the concentration at which the effect is half-maximal. As to `COc1c(Nc2cc(C(F)(F)F)cc(C(F)(F)F)c2)c(=O)c1=O` [Compound 33, 3-((3,5-bis(trifluoromethyl)phenyl)amino)-4-methoxycyclobut-3-ene-1,2-dione], the entries for the “activity (EC50) on mutant compared to the wild type, HRP assay” value in assay [2], in assay [4] and in assay [5] were “EC50s similar to that of the wild type”, “EC50s similar to that of the wild type” and “drastically reduced activity”, respectively. Moreover, in assay [1] (reaction quenched at different time points), the “time dependency of dose-response after varying incubation times, HRP assay” value is “clear time dependency”. Also, the “change of protein hydrodynamic size upon modification (DLS)” value in assay [3] is recorded as “no increase in size”. In addition, in assay [6], the EC50 worked out at 100 µM. Moreover, the “Hill slope (nH), GCI” value in assay [6] is given as “≈ 1”.
As for `O=C(ON1C(=O)CCC1=O)c1cc(C(F)(F)F)cc(C(F)(F)F)c1` [Compound 11, 2,5-dioxopyrrolidin-1-yl 3,5-bis(trifluoromethyl)benzoate], the “activity (EC50) on mutant compared to the wild type, HRP assay” value in assay [2], in assay [4] and in assay [5] was “No change in EC50” throughout. Besides, the EC50 came to 30 µM in assay [1] and 200 µM in assay [6]. The “change of protein hydrodynamic size upon modification (DLS)” value in assay [7] is recorded as “lack of oligomerization”; in assay [3], “induces oligomerization”.
With `O=Cc1cc2ccccc2cc1C=O` [Compound 30, naphthalene‐2,3‐dicarbaldehyde], the “screening outcome, activity change compared to the DMSO control” value in assay [1] (0.5 mM compound, overnight, cutoff ∼50% activity change) is reported as “potential inhibitor”.
